Bioassay records deposited in PubChem BioAssay by Sanford-Burnham Center for Chemical Genomics.
Shown are actives, neighbours in structure and some others; about 1.2% of the full set was active somewhere.
Diaph inh CS – diaphorase inhibitors and chemical oxidizers, primary screen, counter-screen for diaphorase-coupled primary assays, biochemical, uHTS, resorufin fluorescence | diaphorase resazurin-to-resorufin fluorescence, NADH, 16 min; bacterial (C. kluyveri) enzyme, not human | 0.69% of 190,000 active | inhibition, % at 20 µM;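 active = primary screen inhibition at 20 µM above a set limit, cut at about 50% in these data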
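System: Diaphorase enzyme from Clostridium kluyveri | Amount: Enzyme working solution with 0.14 U/mL diaphorase | Benchmarks: No-NADH positive control and DMSO neutral control | Signal: Fluorescence of resorufin formed from resazurin, Ex 544/Em 590 nm | Schedule: 16-min room-temperature incubation before reading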
HKDC1 inh – HKDC1 hexokinase inhibitors, primary screen, biochemical, fluorescence, uHTS; Q2TB90; recombinant HKDC1, G6PDH/diaphorase resazurin coupled fluorescence; inhibition, % at 20 µM; 0.16% of 340,000 active; AID 493160, 2011;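 active = inhibition above about 35% when tested at 20 µM, limit read from the data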
Target sequence (Q2TB90 whole entry, looked up): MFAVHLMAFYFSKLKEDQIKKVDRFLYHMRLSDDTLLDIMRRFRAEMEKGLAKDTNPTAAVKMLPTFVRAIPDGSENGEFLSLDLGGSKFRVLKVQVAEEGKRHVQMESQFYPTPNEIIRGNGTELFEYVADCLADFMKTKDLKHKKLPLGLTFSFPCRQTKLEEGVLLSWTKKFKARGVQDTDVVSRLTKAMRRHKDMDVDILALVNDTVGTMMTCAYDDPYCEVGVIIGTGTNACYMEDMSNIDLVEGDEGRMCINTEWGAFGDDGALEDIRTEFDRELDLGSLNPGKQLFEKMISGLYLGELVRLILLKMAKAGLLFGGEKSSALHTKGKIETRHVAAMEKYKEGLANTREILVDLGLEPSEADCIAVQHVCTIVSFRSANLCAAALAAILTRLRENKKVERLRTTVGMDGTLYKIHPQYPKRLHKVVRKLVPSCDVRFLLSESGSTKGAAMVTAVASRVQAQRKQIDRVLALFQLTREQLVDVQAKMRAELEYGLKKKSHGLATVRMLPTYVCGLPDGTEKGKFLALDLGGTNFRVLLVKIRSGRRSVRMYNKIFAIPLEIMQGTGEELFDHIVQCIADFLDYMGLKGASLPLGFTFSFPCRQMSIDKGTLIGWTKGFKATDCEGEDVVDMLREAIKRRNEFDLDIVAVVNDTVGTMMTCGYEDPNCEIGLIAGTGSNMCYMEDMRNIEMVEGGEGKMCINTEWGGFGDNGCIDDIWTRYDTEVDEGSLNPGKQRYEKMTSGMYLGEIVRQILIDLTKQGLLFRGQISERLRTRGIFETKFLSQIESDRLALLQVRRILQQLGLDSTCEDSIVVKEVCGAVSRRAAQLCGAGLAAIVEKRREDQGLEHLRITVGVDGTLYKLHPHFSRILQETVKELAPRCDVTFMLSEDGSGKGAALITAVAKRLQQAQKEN
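Material – in-house recombinant HK5 (HKDC1) enzyme · Quantity – HKDC1 at 5 µg/mL · Buffer or medium – pH 8.0 Tris buffer with 10 mM MgCl2 · Reagent – glucose with 1 mM ATP · Dosing – single 20 µM dose · Times – reaction time 90 min, room temperature, protected from light · Technique – resorufin fluorescence at 613 nm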
PfGluPho inh – PfG6PD enzyme inhibitors, primary screen, biochemical, fluorescence intensity, uHTS; glucose-6-phosphate dehydrogenase-6-phosphogluconolactonase (Plasmodium falciparum 3D7); PfGluPho enzyme, NADPH resazurin-diaphorase fluorescence; inhibition, % at 20 µM; 0.78% of 350,000 active; AID 504690, 2011;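 active = inhibition reaching at least a set limit at 20 µM in the primary screen, cut at about 59% in these data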
G6PDH CS – L. mesenteroides G6PDH inhibitors, counter-screen for G6PDH-coupled screening assays, biochemical, Leuconostoc mesenteroides enzyme | 0.12% of 200,000 active | glucose-6-phosphate dehydrogenase [Leuconostoc mesenteroides] | AID 1020, 2008 | Purified L. mesenteroides G6PDH, diaphorase/resazurin coupled fluorescence, 45 min | inhibition, % at 5 µM; in the data active = inhibition above about 50%
PfG6PD confirm – PfG6PD inhibitors, hit retest, confirmation, biochemical, fluorescence intensity, single concentration; shares compounds with PfGluPho inh; recombinant PfGluPho, NADPH-diaphorase-resazurin fluorescence; inhibition, % at 20 µM; 34% of 2,400 active; AID 504753, 2011;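 active = inhibition of at least 50% at 20 µM in any single replicate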
Diaph ctr 10uM – diaphorase inhibitors and chemical oxidizers, confirmation, counter-screen for P. falciparum G6PD inhibitor project, biochemical, fluorescence intensity, 10 µM NADPH | shares compounds with PfGluPho inh | 39% of 820 active | AID 504862, 2011 | inhibition, % at 20 µM | diaphorase-coupled resazurin reduction, NADPH 10 uM;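 active = average inhibition reaching 50% or more with the compound at 20 µM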;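 note: resorufin red fluorescence formed as diaphorase reduces resazurin using NADPH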
Diaph ctr 30uM – diaphorase inhibitors and chemical oxidizers, confirmation, counter-screen for P. falciparum G6PD inhibitor project, biochemical, fluorescence intensity, 30 µM NADPH; inhibition, % at 20 µM; Diaphorase/resazurin coupled assay, resorufin fluorescence; shares compounds with PfGluPho inh; AID 504863, 2011; 29% of 820 active;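 active = inhibition averaging 50% or more, tested at 20 µM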
A number is an active result.

What do the screens show for `COc1cccc(CNC(=O)C2CCN(S(=O)(=O)c3ccc4c(c3)CC(C)N4C(C)=O)CC2)c1` (centres undefined)?
HKDC1 inh: inactive; PfGluPho inh: inactive

What do the screens show for `O=C(Nc1cc(Cl)ccc1N1CCCC1)C1=COCCO1`?
HKDC1 inh: inactive; PfGluPho inh: inactive

How did O=S(=O)(NNc1ncc(C(F)(F)F)cc1Cl)c1ccc(F)cc1F do in these assays?
HKDC1 inh: inactive; PfGluPho inh: 64.8; PfG6PD confirm: inactive

How did CC(C)c1ccc(C2CC(=O)N3CN(Cc4ccco4)CSC3=C2C#N)cc1 (centres undefined) do in these assays?
Diaph inh CS: inactive; HKDC1 inh: inactive; PfGluPho inh: 61.4; G6PDH CS: inactive; PfG6PD confirm: inactive

How did CCNc1nc2c(c(=O)[nH]c(=O)n2C)n1CC(C)C do in these assays?
Diaph inh CS: inactive; HKDC1 inh: inactive; PfGluPho inh: inactive; G6PDH CS: inactive

Results for CCOc1cc2c(C#N)c(N(CC)CC)nc(N)c2c(N)n1 ?
HKDC1 inh: inactive; PfGluPho inh: inactive

How did Cc1ccc(S(=O)c2ccc([N+](=O)[O-])c3nonc23)cc1 (centres undefined) do in these assays?
PfGluPho inh: 117.1; PfG6PD confirm: 102.8; Diaph ctr 10uM: inactive; Diaph ctr 30uM: inactive

How did COc1ccc(C2CC(=O)N3CN(Cc4ccco4)CSC3=C2C#N)cc1 (centres undefined) do in these assays?
Diaph inh CS: inactive; HKDC1 inh: inactive; PfGluPho inh: 59.2; G6PDH CS: inactive; PfG6PD confirm: inactive

Results for CC1(OC(=O)CCc2ccccc2)C(=O)C=C2C=C(c3ccc(C#N)cc3)N(C3CC3)C=C2C1=O (centres undefined) ?
HKDC1 inh: inactive; PfGluPho inh: 83.2; PfG6PD confirm: inactive

What do the screens show for `CC(OC(=O)C1CCCCC1)C(=O)Nc1cccc([N+](=O)[O-])c1` (centres undefined)?
HKDC1 inh: inactive; PfGluPho inh: inactive

What do the screens show for `COC(=O)CCC(=O)OC1(C)C(=O)C2=CN(CCc3c[nH]c4ccccc34)C(c3ccc(OC)cc3)=CC2=C(Br)C1=O` (centres undefined)?
HKDC1 inh: inactive; PfGluPho inh: inactive

Results for COc1cccc(C(=O)Nc2sc(C(C)C)cc2C(N)=O)c1OC ?
HKDC1 inh: inactive; PfGluPho inh: 97.7; PfG6PD confirm: inactive

What do the screens show for `C[C@H](CO)N1C[C@H](C)[C@@H](CN(C)C(=O)Nc2ccc(C(F)(F)F)cc2)Oc2c(NS(=O)(=O)c3ccc(F)cc3)cccc2C1=O`?
HKDC1 inh: inactive; PfGluPho inh: inactive

What do the screens show for `COc1cccc2c(=O)c3c([nH]c12)OC(C)(C)C3`?
HKDC1 inh: inactive; PfGluPho inh: inactive

What do the screens show for `CCN(CC)C(=O)c1sc2nc(N3CCOCC3)c3c(c2c1N)CCCC3`?
Diaph inh CS: inactive; HKDC1 inh: inactive; PfGluPho inh: 76; G6PDH CS: inactive; PfG6PD confirm: inactive

Results for O=[N+]([O-])c1ccc(C=Nc2ccc(Cl)c([N+](=O)[O-])c2)s1 ?
Diaph inh CS: inactive; G6PDH CS: inactive

What do the screens show for `CCn1c(N)c(C(=O)NCCCOC)sc1=S`?
Diaph inh CS: inactive; HKDC1 inh: inactive; PfGluPho inh: 65; G6PDH CS: inactive; PfG6PD confirm: inactive

Results for O=C(CCc1c[nH]c2ccccc12)NCCc1ccc(O)cc1 ?
HKDC1 inh: inactive; PfGluPho inh: inactive

Results for O=C(Nc1cccc(Br)c1)c1cc2ccccc2o1 ?
Diaph inh CS: inactive; HKDC1 inh: inactive; PfGluPho inh: 97.2; G6PDH CS: inactive; PfG6PD confirm: inactive

Results for Cc1c(Cl)c([N+](=O)[O-])nn1Cc1ccc(C(=O)N/N=C\c2cccc(Br)c2)o1 ?
Diaph inh CS: inactive; HKDC1 inh: inactive; PfGluPho inh: 105; G6PDH CS: inactive; PfG6PD confirm: 61; Diaph ctr 10uM: 61; Diaph ctr 30uM: inactive

How did COCC1CCCCN1C(=O)c1ccc(OC)c(OC2CCN(C(C)C)CC2)c1 (centres undefined) do in these assays?
HKDC1 inh: inactive; PfGluPho inh: inactive

How did Cc1ccc(Cc2c(-c3ccc(C)cc3)nc3cc(C)ccn23)cc1 do in these assays?
PfGluPho inh: 63; PfG6PD confirm: inactive

Results for O=C(Nc1cccc([N+](=O)[O-])c1)c1ccncc1 ?
Diaph inh CS: inactive; HKDC1 inh: inactive; PfGluPho inh: inactive; G6PDH CS: inactive

What do the screens show for `O=C(Nc1cccc([N+](=O)[O-])c1)c1cc2ccccc2cc1O`?
HKDC1 inh: inactive; PfGluPho inh: 72.6; PfG6PD confirm: inactive

What do the screens show for `Fc1ccc(-c2nc3ccc(Br)cn3c2Cc2ccccc2)cc1`?
PfGluPho inh: 67; PfG6PD confirm: inactive

How did Nc1ccc(N2CCCC2)c(S(=O)(=O)Nc2cccc(C(F)(F)F)c2)c1 do in these assays?
HKDC1 inh: inactive; PfGluPho inh: 79.6; PfG6PD confirm: inactive

What do the screens show for `Cc1ccc2nc(-c3sc4nc(C)cc(C)c4c3N)[nH]c2c1`?
Diaph inh CS: inactive; HKDC1 inh: inactive; PfGluPho inh: 77.2; G6PDH CS: inactive; PfG6PD confirm: inactive

What do the screens show for `Cc1c(C(=O)Nc2cccc([N+](=O)[O-])c2)cnn1-c1ccccc1`?
HKDC1 inh: inactive; PfGluPho inh: 74.0; PfG6PD confirm: inactive

What do the screens show for `CC(=O)c1cccc(NC(=O)c2cnn(-c3ccccc3)c2C)c1`?
HKDC1 inh: inactive; PfGluPho inh: 75.4; PfG6PD confirm: 51.2; Diaph ctr 10uM: inactive; Diaph ctr 30uM: inactive

Results for O=C(CN1C(=O)C2C3C=CC(C3)C2C1=O)OCC(=O)c1ccc([N+](=O)[O-])cc1 (centres undefined) ?
HKDC1 inh: inactive; PfGluPho inh: 59.4; PfG6PD confirm: 59.9; Diaph ctr 10uM: inactive; Diaph ctr 30uM: inactive

Results for COc1cccc(C(=O)Nc2nnc(-c3ccccc3)s2)c1OC ?
HKDC1 inh: inactive; PfGluPho inh: inactive

What do the screens show for `COc1cc(SC)ccc1C(=O)Nc1ccc2ncccc2c1`?
HKDC1 inh: inactive; PfGluPho inh: 81.0; PfG6PD confirm: inactive

Results for COc1cccc(Nc2n[nH]c(=S)s2)c1 ?
Diaph inh CS: inactive; HKDC1 inh: inactive; PfGluPho inh: 62.0; G6PDH CS: inactive; PfG6PD confirm: inactive

How did Cc1ccc(-c2nc3c(c(=O)c4ccccc4n3C)c(=O)n2-c2ccc(F)cc2)cc1 do in these assays?
HKDC1 inh: inactive; PfGluPho inh: inactive

How did O=C(CSc1ncn(-c2ccccc2)n1)N1CCc2ccccc21 do in these assays?
Diaph inh CS: inactive; HKDC1 inh: inactive; PfGluPho inh: 60; G6PDH CS: inactive; PfG6PD confirm: inactive
